MC4R antag cAMP: human MC4R antagonism in cAMP assay; P32245; MC4R-expressing cells, MTII-stimulated cAMP, LANCE TR-FRET; inhibition, % at 6.5 µM; actives 0.48% (n = 360,000); AID 540295;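 active = inhibition above its plate's cutoff, the mean of tested wells on that plate plus 3 SD, cut at about 29% in these data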;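 note: 0% = Melanotan II alone and 100% = Melanotan II plus saturating MCL0020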
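Assay system: U2OS-MC4R stable cell line; Also added: Melanotan II; Technique: Eu-cAMP/anti-cAMP TR-FRET, emission 671 nm; Times: 30-min compound, 1-h challenge, 1-h detection, room temperature.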
NTR1 ag: NTR1 (human) agonism | NTR1-U2OS beta-arrestin-GFP spot imaging, agonist mode | activation, % at 20 µM | actives 0.17% (n = 330,000) | AID 493036;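 active = activation at or above 40% of the spot to cytoplasm intensity ratio, with at least 20 cells analyzed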;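 note: 0% = DMSO without peptide and 100% = 100 nM NTR1 peptide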
HTR2A ag: activates the mouse 5-HT2A serotonin receptor; actives 0.66% (n = 360,000); CHO-K1 mHTR2A beta-arrestin complementation, luminescence; percent of 30 µM serotonin response; activation, % at 7.6 µM;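 active = activation above a run cutoff, the mean activation of all tested compounds plus 3 SD, cut at about 14% in these data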;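 note: 0% = plate median of compound wells and 100% = 30 µM serotonin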
MC4R ag barr: agonists of human melanocortin 4 receptor (MC4R) beta-arrestin. P32245. U2OS MC4R beta-arrestin complementation, luminescence; percent of melanotan II response, DMSO zero. activation, % at 8.9 µM. actives 0.98% (n = 360,000);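 active = activation above a per-plate cutoff, the mean activation of sample wells on that plate plus 3 SD, cut at about 8% in these data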
Hep lipid drop: hepatic lipid droplet formation modulation | inhibition, % at 6.5 µM | actives 0.4% (n = 240,000) | AID 1656 | AML12 mouse hepatocytes, oleate lipid droplets, BODIPY imaging;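 active = lipid droplet intensity inhibited by at least 50%, with more than 500 cells counted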
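System: AML12 hepatocytes (mouse). Probe or stimulus: oleic acid at 100 µM to induce lipid droplet formation. Times: overnight treatment with compound plus oleate. Detection: Image-based BODIPY and DAPI two-channel analysis. Evaluation: percent inhibition of filter-corrected integrated lipid droplet intensity per well.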
PREPL inh: inhibits the human prolyl oligopeptidase-like enzyme | inhibition, % at 5.96 µM | actives 0.68% (n = 320,000) | recombinant PREPL, fluorescence polarization activity-based probe; in the data active = inhibition above about 43%;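 note: 0% = enzyme with DMSO and 100% = wells lacking enzyme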
Target sequence (Q4J6C6 whole entry, looked up): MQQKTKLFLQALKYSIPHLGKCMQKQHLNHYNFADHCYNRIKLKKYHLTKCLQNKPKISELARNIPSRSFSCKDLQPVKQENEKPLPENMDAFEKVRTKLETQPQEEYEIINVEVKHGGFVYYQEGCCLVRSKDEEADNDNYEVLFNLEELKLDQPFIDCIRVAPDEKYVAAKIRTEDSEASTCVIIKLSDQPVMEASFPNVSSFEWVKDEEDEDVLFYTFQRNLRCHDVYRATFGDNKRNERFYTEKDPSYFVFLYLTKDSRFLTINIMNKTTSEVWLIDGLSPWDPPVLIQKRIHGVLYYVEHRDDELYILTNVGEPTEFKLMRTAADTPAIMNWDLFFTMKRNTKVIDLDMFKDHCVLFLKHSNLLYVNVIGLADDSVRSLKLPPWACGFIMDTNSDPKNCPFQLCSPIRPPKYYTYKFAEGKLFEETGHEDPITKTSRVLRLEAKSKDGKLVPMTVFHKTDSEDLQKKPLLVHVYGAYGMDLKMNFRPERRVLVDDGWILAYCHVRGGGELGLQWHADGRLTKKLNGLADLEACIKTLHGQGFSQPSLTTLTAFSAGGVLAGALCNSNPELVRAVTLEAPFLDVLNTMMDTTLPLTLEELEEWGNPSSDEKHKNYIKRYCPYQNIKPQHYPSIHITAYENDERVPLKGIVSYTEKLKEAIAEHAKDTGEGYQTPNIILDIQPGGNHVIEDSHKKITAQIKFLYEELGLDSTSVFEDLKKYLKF
cAMP nonselect: counter-screen for MC4R antagonists: nonselective cAMP signaling inhibitors | shares compounds with MC4R antag cAMP | parental U2OS, forskolin cAMP, LANCE TR-FRET | inhibition, % at 6.5 µM | actives 26% (n = 1,600);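 active = mean inhibition over triplicates above the low-control well mean plus 3 SD, set per campaign, cut at about 13% in these data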;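 note: signal is single emission at 671 nm which falls as cellular cAMP rises; 0% = forskolin-stimulated wells and 100% = buffer without forskolin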
MC4R antag conf: human MC4R cAMP antagonism confirmation. shares compounds with MC4R antag cAMP. MC4R-expressing cells, MTII-stimulated cAMP, TR-FRET. AID 602195. inhibition, % at 6.5 µM. actives 27% (n = 1,600); in the data active = inhibition above about 29%;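 note: 0% = agonist stimulated wells alone and 100% = agonist stimulated wells plus saturating reference antagonist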
* = called active by the depositor; · = not tested or not shown. This is a sample that favours compounds with a hit; in the whole collection about 2.7% have one here.

SMILES	MC4R antag cAMP	NTR1 ag	HTR2A ag	MC4R ag barr	Hep lipid drop	PREPL inh	cAMP nonselect	MC4R antag conf
COc1ccccc1CN1C[C@@H]2C[C@@H](C3=Cc4cccc(OC)c4OC3)N3CCC[C@@]23C1=O	32.7*	0.0	5.6	-0.2	3.9	9.7	3.9	0.1
CCC(OC(=O)c1nsc(Cl)c1Cl)C(=O)NC(C)(C)CC (stereo unspecified)	0.5	0.8	2.6	0.3	-0.1	-1.4	·	·
Cc1cc(N/N=C/c2c[nH]c3ccccc23)c2ccccc2n1	-1.0	4.5	3.7	-1.5	-6.2	6.5	·	·
COc1ccccc1NC(=O)c1ccc(NC(=O)Cc2n[nH]c(=O)c3ccccc23)cc1	30.3*	1.5	0.0	1.7	-4.7	-6.3	4.5	0.8
Cc1cc(NC(=O)CSc2nc3ccccc3cc2C#N)no1	50.7*	0.0	6.3	-0.4	16.1	5.4	7.0	-0.4
CCOc1cc(/C=N/NC(=O)CSc2nncn2C)ccc1OCc1cccc(C)c1	-5.3	1.2	-0.5	3.2	-5.0	35.7	·	·
O=C(COC(=O)c1cnc(Cl)c(Cl)c1)NC1CCCC1	29.4*	·	3.0	-1.0	·	·	22.1*	32.6*
OCCNCC(O)Cn1c2ccccc2c2ccccc21 (stereo unspecified)	-1.3	0.9	-0.8	-2.6	-14.8	21.7	·	·
C[C@@H](C(=O)N1CCN(C(=O)OC(C)(C)C)CC1)n1cc(-c2cn([C@@H](C)C(=O)N3CCN(C(=O)OC(C)(C)C)CC3)nn2)nn1	·	-0.8	·	·	29.9	·	·	·
O=S(=O)(NC1=NCCC1)c1ccc(F)cc1F	29.1*	1.1	1.5	-2.7	-23.6	0.5	5.3	12.6
Cc1ccccc1NC(=S)N(CCN1CCCCC1)Cc1ccco1	31.3*	0.5	-4.5	3.5	2.8	-8.3	1.1	-6.4
O=C1C(=O)N(c2ccccn2)C(c2cccc(F)c2)/C1=C(/O)c1ccccc1 (stereo unspecified)	29.4*	0.5	-3.4	1.1	·	0.7	-1.9	-23.2
Cc1ccc(NC(=O)c2nc(S(=O)(=O)Cc3ccccc3C)ncc2Cl)cc1C	31.9*	10.2	-3.6	-4.5	-11.0	-6.6	30.3*	15.0
O=C(NC(=S)NCCCN1CCOCC1)c1ccco1	28.8*	-0.1	-2.1	0.6	8.0	-5.0	2.1	-15.3
CCCCN(C=O)c1c(CC)nc2ccc(C(=O)NCCN(C)C)cn12	8.0	·	-4.4	-2.5	·	·	·	·
CCCCCCCNC(=O)C1(CC2CC(c3ccc(Cl)cc3)=NO2)CCN(C(=O)Cc2ccc(F)cc2)CC1 (stereo unspecified)	15.3	2.0	9.0	7.9	-1.9	-4.2	·	·
CC(C)(C)c1cc(C(c2cccnc2)N2CCN(CCO)CC2)cc(C(C)(C)C)c1O (stereo unspecified)	28.6*	1.2	4.3	-2.6	11.5	-10.6	9.6	19.4
N/C(=N\OC(=O)c1ccc(Cl)c([N+](=O)[O-])c1)c1ccccc1	44.2*	3.0	6.8	-1.5	-3.2	-2.7	22.4*	36.0*
CS(=O)c1nc(-c2ccc(Br)cc2)cc(-c2ccccc2)c1C#N (stereo unspecified)	57.0*	65.6*	-4.2	1.3	11.8	-0.8	12.3	65.7*
COc1ccc(CC2(CO)CCN(C/C=C/c3ccccc3OC)CC2)cc1	5.1	-1.0	7.1	4.8	22.8	-4.2	·	·
CC(=O)Nc1cccc(OC(=O)COc2ccc(Br)cc2)c1	29.2*	0.5	-1.6	2.2	-17.8	7.1	-0.8	4.0
Nc1c(C(=O)Nc2ccc(S(=O)(=O)N3CCCC3)cc2)sc2nc3cc4c(cc3cc12)CCC4	18.6	·	-1.2	-1.0	15.7	2.0	·	·
CCN(C[C@H]1N[C@@](CC)(C(=O)OC)[C@H]2C(=O)N(Cc3ccccc3)C(=O)[C@@H]12)C(=O)c1ccc(C(C)(C)C)cc1	41.3*	4.0	3.6	-1.7	·	3.0	-1.9	21.4
CCOC(=O)C1CCN(C(=O)COC(=O)c2ccc(=O)n(Cc3ccccc3)n2)CC1	2.0	-0.7	1.2	-2.5	·	-1.2	·	·
CCCOc1ccc(/C(O)=C2\C(=O)C(=O)N(c3ccccn3)C2c2ccccc2F)cc1C (stereo unspecified)	42.4*	2.3	-10.8	2.6	9.7	9.0	33.5*	20.5
SMILES	MC4R antag cAMP	NTR1 ag	HTR2A ag	MC4R ag barr	Hep lipid drop	PREPL inh	cAMP nonselect	MC4R antag conf
COc1ccccc1CNC(=O)CN1C(=O)NC2(CCCCCCC2)C1=O	-2.6	0.9	-1.0	-0.1	·	6.9	·	·
CN(Cc1ccccc1)C(=O)COC(=O)C1CCN(S(=O)(=O)c2ccc3c(c2)OCCO3)CC1	11.3	1.3	-1.8	-1.2	·	-2.7	·	·
O=C(COC(=O)CNC(=O)c1ccc(Cl)cc1Cl)NCc1ccco1	30.9*	0.5	-2.4	-1.7	·	7.6	10.9	43.5*
CSCCC(Nc1ncnc2ccc(Br)cc12)C(=O)O (stereo unspecified)	30.8*	0.9	1.3	-0.3	·	9.6	8.2	12.4
C=C1CC2(CC(c3ccccc3)OC(c3ccccc3)C2)OC1=O (stereo unspecified)	34.3*	·	-8.2	-1.4	·	·	20.7*	46.2*
Cc1ccccc1OCC(=O)NC(=S)Nc1ccc(Br)c(C)n1	7.1	-0.2	-1.0	-0.5	·	18.7	·	·
C#CCSc1nc(=O)c2cccnc2n1-c1ccc(C)cc1	3.7	0.3	4.5	2.1	-28.7	-4.1	·	·
O=C(O)c1cnn(-c2nc(-c3ccc(F)cc3)cs2)c1C(F)(F)F	32.4*	-0.5	4.4	1.3	2.1	-8.4	2.2	4.1
O=c1oc2ccccc2c2oc3cc(O)c(O)cc3c12	-11.3	4.8	-0.2	2.6	0.0	25.6	·	·
CCc1cc2c(-c3ccccc3)cc(=O)oc2cc1OCC(C)=O	20.7	7.6	1.5	3.3	4.3	-2.2	·	·
CCCC(=O)NC1=C(Cl)C(=O)c2ccccc2C1=O	92.8*	·	-3.6	-1.3	·	·	78.4*	106.2*
CCN1/C(=C/c2ccc3ccccc3[n+]2CCCS(=O)(=O)[O-])C=Cc2cc(C)ccc21	-17.8	·	-5.1	-2.0	·	·	·	·
CN(C)c1nc(N)c(C#N)c(C#N)c1C#N	-6.2	·	0.2	-0.3	·	·	·	·
Cc1nc(SCC(=O)N2CCCCCC2)c2c(=O)n(C)c(=O)n(CC(C)C)c2n1	32.6*	·	4.7	0.6	·	·	3.1	12.7
CCOc1ccccc1NC(=O)c1nc(S(=O)(=O)Cc2ccccc2)ncc1Cl	32.6*	10.6	-0.9	-5.1	-5.4	-3.7	5.4	-23.6
O=C(COC(=O)c1ccccc1C(=O)c1ccc(Cl)c([N+](=O)[O-])c1)NC1CC1	29.3*	-1.1	-6.2	-0.4	5.8	-2.8	21.0*	-14.4

Screens: PubChem, several laboratories
